Drawing on ChEMBL document CHEMBL1123030, “N-(Aminoalkyl)imide antineoplastic agents. Synthesis and biological activity” (J Med Chem, 1985), this text covers T/C and Cytotoxic concentration for 13 compounds.

Test [1] relates to P388. Put plainly: Inhibitory activity in vivo against P388 leukemia cells in mice at a dose of 25 mg/kg upon intraperitoneal administration. In kind it is functional, Mus musculus. The gist of the method:
(§1)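 Tumor source was ascites fluid implanted into BDF₁ mice. Tumor inoculation and drug dosing were both intraperitoneal, given once daily for 5 days (q1d × 5). Screening and data interpretation followed the general NCI protocol.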

Test [2] concerns L1210. Put plainly: Cytotoxic activity against L1210 leukemia in vitro. In kind it is functional, Mus musculus.
In test [3] the test system is P388. Put plainly: Inhibitory activity in vivo against P388 leukemia cells in mice at a dose of 50 mg/kg upon intraperitoneal administration. In kind it is functional, Mus musculus. The gist of the method:
as §1

The subject of test [4] is P388. Description: Inhibitory activity in vivo against P388 leukemia cells in mice at a dose of 100 mg/kg upon intraperitoneal administration. In kind it is functional, Mus musculus. The essentials:
as §1

Test [5] is described as follows: Cytotoxic activity against human colon adenocarcinoma in vitro. In kind it is functional.
Test [6] deals with P388. Put plainly: Inhibitory activity in vivo against P388 leukemia cells in mice at a dose of 12.5 mg/kg upon intraperitoneal administration. In kind it is functional, Mus musculus. The gist of the method: as §1
For test [7], the system named is Mus musculus. Put plainly: Compound was evaluated for inhibitory activity against B-16 melanoma in mice at a dose of 12.5 mg/kg upon intraperitoneal administration. In kind it is functional.
Test [8] relates to Mus musculus. Put plainly: Compound was evaluated for inhibitory activity against B-16 melanoma in mice at a dose of 25 mg/kg upon intraperitoneal administration. In kind it is functional.
Test [9] deals with Mus musculus. Description: Compound was evaluated for inhibitory activity against B-16 melanoma in mice at a dose of 6.25 mg/kg upon intraperitoneal administration. In kind it is functional.
The test system of test [10] is Mus musculus. Description: Compound was evaluated for inhibitory activity in vivo against P388 leukemia cells in mice at a dose of 3.12 mg/kg upon intraperitoneal administration. In kind it is functional. The essentials: as §1
The test system of test [11] is Mus musculus. Put plainly: Compound was evaluated for inhibitory activity in vivo against P388 leukemia cells in mice at a dose of 1.56 mg/kg upon intraperitoneal administration. In kind it is functional. The gist of the method:
as §1

For test [12], the system named is Mus musculus. Description: Compound was evaluated for inhibitory activity in vivo against P388 leukemia cells in mice at a dose of 3.00 mg/kg upon intraperitoneal administration. In kind it is functional. The gist of the method: as §1
Test [13] concerns Mus musculus. Description: Compound was evaluated for inhibitory activity in vivo against P388 leukemia cells in mice at a dose of 0.75 mg/kg upon intraperitoneal administration. In kind it is functional. The gist of the method:
as §1

For test [14], the system named is Mus musculus. Description: Compound was evaluated for inhibitory activity in vivo against P388 leukemia cells in mice at a dose of 1.50 mg/kg upon intraperitoneal administration. In kind it is functional. Particulars: dose 1.5 mg/kg. The gist of the method:
as §1

Test [15] has as its system Mus musculus. Description: Compound was evaluated for inhibitory activity in vivo against P388 leukemia cells in mice at a dose of 120 mg/kg upon intraperitoneal administration. In kind it is functional. The essentials: as §1
Test [16] deals with Mus musculus. Description: Compound was evaluated for inhibitory activity in vivo against P388 leukemia cells in mice at a dose of 240 mg/kg upon intraperitoneal administration. In kind it is functional. The gist of the method: as §1
Test [17] deals with Mus musculus. Description: Compound was evaluated for inhibitory activity in vivo against P388 leukemia cells in mice at a dose of 60 mg/kg upon intraperitoneal administration. In kind it is functional. The essentials:
as §1

The subject of test [18] is Mus musculus. Put plainly: Compound was evaluated for inhibitory activity in vivo against P388 leukemia cells in mice at a dose of 30 mg/kg upon intraperitoneal administration. In kind it is functional. The essentials: as §1
Test [19] has as its system Mus musculus. Description: Compound was evaluated for inhibitory activity in vivo against P388 leukemia cells in mice at a dose of 200 mg/kg upon intraperitoneal administration. In kind it is functional. The gist of the method:
as §1

For test [20], the system named is L1210. Description: Compound was tested for cytotoxic activity against L1210 leukemia in vitro; IA means inactive. In kind it is functional, cell-based. Particulars: Mus musculus.
For test [21], the system named is Mus musculus. Put plainly: Compound was evaluated for inhibitory activity in vivo against P388 leukemia cells in mice at a dose of 3.13 mg/kg upon intraperitoneal administration. In kind it is functional. The essentials:
as §1

For test [22], the system named is Mus musculus. Description: Compound was evaluated for inhibitory activity in vivo against P388 leukemia cells in mice at a dose of 6.25 mg/kg upon intraperitoneal administration. In kind it is functional. The essentials:
as §1

Test [23] concerns L1210. Description: Compound was tested for cytotoxic activity against L1210 leukemia in vitro.; IA means Inactive. In kind it is functional, cell-based. Particulars: Mus musculus.
In test [24] the test system is Mus musculus. Description: Compound was evaluated for inhibitory activity in vivo against P388 leukemia cells in mice at a dose of 400 mg/kg upon intraperitoneal administration. In kind it is functional. The essentials:
as §1

Structures are written as SMILES. Active and inactive are the calls of the source. The rule behind the calls is not given here.

As for `CN(C)CCN1C(=O)c2cccc3cccc(c23)C1=O`, the results for the T/C in test [1], in test [3] and in test [4] were 116, 130 and 166, respectively. In addition, the Cytotoxic concentration in test [2] was 2050 nM.

Consider `CCN(CC)CCN1C(=O)c2cc([N+](=O)[O-])cc3cc([N+](=O)[O-])cc(c23)C1=O.Cl`, for which the T/C stood at 207 in test [1], 215 in test [3] and 141 in [6]. Moreover, the results for the Cytotoxic concentration in test [2] and in test [5] were 347 nM and 820 nM, respectively.

`Cl.O=C1c2cc([N+](=O)[O-])cc3cc([N+](=O)[O-])cc(c23)C(=O)N1CCN1CCCCC1`: the T/C in test [1] is 181; in test [3], 247; in test [7], 133; in test [8], 156; in test [9], 114; in test [6], 138. The results for the Cytotoxic concentration in test [2] and in [5] were 287 nM and 539 nM, respectively.

With `CN(C)CCN1C(=O)c2cc([N+](=O)[O-])cc3cc([N+](=O)[O-])cc(c23)C1=O.Cl`, the T/C worked out at 167 in [10]; 155 in test [11]; 169 in test [12]; 159 in test [13]; 167 in [14]. The figures for the Cytotoxic concentration in test [2] and in test [5] were 36.1 nM and 41.3 nM, respectively.

As to `O=C1c2cc([N+](=O)[O-])cc3cc([N+](=O)[O-])cc(c23)C(=O)N1CCNCCO.O=S(=O)(O)O`, the T/C in [15] stood at 123; in test [16] it was 132; in test [17] it was 123; in [18], 118. Besides, the Cytotoxic concentration came out at 431 nM in test [2] and 1250 nM in test [5].

As for `CN(C)CCCN1C(=O)c2cc([N+](=O)[O-])cc3cc([N+](=O)[O-])cc(c23)C1=O.Cl`, the results for the T/C in test [1], in [3] and in test [6] were 129, 154 and 113, respectively. Besides, the Cytotoxic concentration in [2] is 1420 nM; in test [5], 1180 nM.

`COc1ccc2c3c(cccc13)C(=O)N(CCN(C)C)C2=O`: the T/C in test [19] amounted to 133; in test [3], 109; in test [4] it was 117. The Cytotoxic concentration result in [20] was “inactive”.

With `Cl.O=C1c2cccc3cc([N+](=O)[O-])cc(c23)C(=O)N1CCN1CCCC1`, the T/C in test [21] was found to be 135; in [22], 149; in test [6] it was 163. In addition, the Cytotoxic concentration in test [2] is 159 nM.

Take `Cl.O=C1c2cccc3cccc(c23)C(=O)N1CCNCCO`: the T/C in [1] is 102; in test [3], 120. The Cytotoxic concentration in [2] was found to be 2050 nM.

With `CN(C)CCN1C(=O)c2ccc3c4c(ccc(c24)C1=O)C(=O)N(CCN(C)C)C3=O`, the T/C is 116 in test [10] and 125 in test [22].

With `CN(C)CCN1C(=O)c2cccc3c(Cl)ccc(c23)C1=O`, the T/C in test [1] came to 105; in test [3] it was 121; in test [4] it was 120. The Cytotoxic concentration in test [2] amounted to 1010 nM.

Take `CCNCCN1C(=O)c2cccc3cc([N+](=O)[O-])cc(c23)C1=O.Cl`: the T/C came to 162 in [1], 123 in test [22] and 129 in test [6]. This compound also came in with a Cytotoxic concentration in test [2] of 700 nM.

For `CN(C)CCN1C(=O)c2cccc3c(O)ccc(c23)C1=O.I`, the Cytotoxic concentration result in test [23] is “inactive”. In addition, the values for the T/C in test [19], in [24] and in test [4] were 112, 120 and 107, respectively.
